Published values pooled from the literature.
Lines come from different studies, so protocols differ.
Target: Tyrosine-protein kinase receptor UFO (AXL, Homo sapiens, UniProt P30530)
Concentration: 1 µM
Sequence (P30530 26-894, as in one of the studies): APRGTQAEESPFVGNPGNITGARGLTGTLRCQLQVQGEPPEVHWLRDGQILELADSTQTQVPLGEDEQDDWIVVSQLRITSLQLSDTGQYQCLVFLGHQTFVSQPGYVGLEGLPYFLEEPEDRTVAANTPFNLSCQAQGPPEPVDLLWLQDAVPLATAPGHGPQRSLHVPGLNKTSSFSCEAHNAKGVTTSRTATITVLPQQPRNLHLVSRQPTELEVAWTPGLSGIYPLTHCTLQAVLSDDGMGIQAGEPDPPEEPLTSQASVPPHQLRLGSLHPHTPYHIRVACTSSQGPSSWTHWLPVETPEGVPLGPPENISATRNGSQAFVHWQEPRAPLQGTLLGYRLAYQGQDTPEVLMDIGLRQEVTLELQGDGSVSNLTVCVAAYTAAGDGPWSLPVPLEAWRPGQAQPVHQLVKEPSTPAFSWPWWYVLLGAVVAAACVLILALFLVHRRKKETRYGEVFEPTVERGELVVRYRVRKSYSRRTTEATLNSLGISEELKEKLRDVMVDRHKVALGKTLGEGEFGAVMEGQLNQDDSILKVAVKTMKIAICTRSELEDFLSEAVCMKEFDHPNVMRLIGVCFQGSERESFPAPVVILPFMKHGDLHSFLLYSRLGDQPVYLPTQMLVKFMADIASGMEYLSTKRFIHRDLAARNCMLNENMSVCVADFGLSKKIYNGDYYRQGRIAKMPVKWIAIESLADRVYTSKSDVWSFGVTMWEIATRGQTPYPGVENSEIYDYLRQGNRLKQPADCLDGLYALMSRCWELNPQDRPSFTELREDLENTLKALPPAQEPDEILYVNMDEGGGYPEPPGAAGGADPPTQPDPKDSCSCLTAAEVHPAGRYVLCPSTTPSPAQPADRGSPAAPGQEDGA

CN1CCN(C(=O)c2ccc(NC(=O)Nc3ccc(N(C)c4ccnc(Nc5ccc(CS(C)(=O)=O)cc5)n4)cc3)cc2)CC1  remaining binding (binding, competition with immobilised ligand): 9.7%
Cc1cc(S(=O)(=O)N[C@H]2CC[C@H](CN3CCN(c4ccc(C5CCC(=O)NC5=O)cc4F)CC3)CC2)ccc1Nc1ncc(C(F)(F)F)c(N2CCC[C@](C)(O)C2)n1 (some centres unmarked)  remaining binding (binding, competition with immobilised ligand): 56%
C#Cc1cnc(Nc2ccc(CO)nc2)nc1Nc1ccccc1S(C)(=O)=NC#N (centres unmarked)  remaining activity (enzyme activity, inhibitor): 27.6%
C=CC(=O)N1CCC([C@@H]2CCNc3c(C(N)=O)c(-c4ccc(Oc5ccccc5)cc4)nn32)CC1  inhibition (enzyme activity, inhibitor): 0%
C[C@H]1CC[C@H](n2c3cnccc3c3cnc(Nc4ccc5c(n4)CCN(C(=O)CO)C5)nc32)CC1  remaining binding (binding, competition with immobilised ligand): 81%
C=CC(=O)N1CCC[C@@H](n2nc(-c3ccc(Oc4ccccc4)cc3)c3c(N)ncnc32)C1  inhibition (enzyme activity, inhibitor): 34%
C#Cc1cnc(Nc2ccnc(CO)c2)nc1Nc1ccccc1S(C)(=O)=NC#N (centres unmarked)  remaining activity (enzyme activity, inhibitor): 26.1%
C[C@]1(O)CCCN(c2nc(Nc3ccc(S(=O)(=O)N[C@H]4CC[C@H](CN5CCN(c6ccc(C7CCC(=O)NC7=O)cc6F)CC5)CC4)cc3Cl)ncc2C(F)(F)F)C1 (some centres unmarked)  remaining binding (binding, competition with immobilised ligand): 98%
